Reference: ChEMBL document CHEMBL1138849, “5-substituted tetrazoles as bioisosteres of carboxylic acids. Bioisosterism and mechanistic studies on glutathione reductase inhibitors as antimalarials” (J Med Chem, 2004)
Calls of active or inactive are those of the source. The calls are words filed in the database; no cut-off is given here.

Columns and labels:
MRC5 = experiment: Cytotoxicity against human diploid embryonic lung cell line hMRC-5 was observed at conc. upto 32 uM; (No cytotoxicity); format: functional, cell-based
[1] = molecular target: T1, Glutathione reductase, mitochondrial (Homo sapiens) (UniProt P00390); experiment: Ratio of Catalysis constant Michaelis-Menten constant of human glutathione reductase
T1 sequence (whole entry): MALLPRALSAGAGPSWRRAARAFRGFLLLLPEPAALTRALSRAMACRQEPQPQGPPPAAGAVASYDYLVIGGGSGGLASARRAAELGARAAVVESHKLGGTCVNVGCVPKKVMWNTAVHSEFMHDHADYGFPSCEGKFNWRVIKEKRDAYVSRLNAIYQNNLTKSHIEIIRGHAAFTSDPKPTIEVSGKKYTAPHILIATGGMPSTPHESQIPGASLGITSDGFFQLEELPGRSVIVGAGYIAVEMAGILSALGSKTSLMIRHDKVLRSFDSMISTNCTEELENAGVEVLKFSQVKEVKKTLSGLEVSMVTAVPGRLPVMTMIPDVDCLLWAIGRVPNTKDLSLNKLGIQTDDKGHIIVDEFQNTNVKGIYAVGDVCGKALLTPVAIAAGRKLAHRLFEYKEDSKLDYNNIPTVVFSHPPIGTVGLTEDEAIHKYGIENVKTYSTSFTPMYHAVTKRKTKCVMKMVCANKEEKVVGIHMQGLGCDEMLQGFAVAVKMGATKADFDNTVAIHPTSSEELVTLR
Method in brief: (§1)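 Recombinant human or P. falciparum GR run as a quinone reductase without GSSG. Mix: 100 mM phosphate pH 7.0, 200 mM KCl, 100 μM NADPH, 1% DMSO, enzyme, and naphthoquinone at 10 levels from 10 to 400 μM. NADPH oxidation read at 340 nm (ε 6.22 mM⁻¹ cm⁻¹). Steady-state rates fitted to Michaelis–Menten by nonlinear regression to give Km and Vmax; kcat and kcat/Km calculated.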

[2] = molecular target: Glutathione reductase (Plasmodium falciparum 3D7) (UniProt O15770); experiment: Ratio of Catalysis constant Michaelis-Menten constant of Plasmodium falciparum glutathione reductase; method in brief: as §1
Glutathione reductase (Plasmodium falciparum 3D7), sequence (O15770 whole entry): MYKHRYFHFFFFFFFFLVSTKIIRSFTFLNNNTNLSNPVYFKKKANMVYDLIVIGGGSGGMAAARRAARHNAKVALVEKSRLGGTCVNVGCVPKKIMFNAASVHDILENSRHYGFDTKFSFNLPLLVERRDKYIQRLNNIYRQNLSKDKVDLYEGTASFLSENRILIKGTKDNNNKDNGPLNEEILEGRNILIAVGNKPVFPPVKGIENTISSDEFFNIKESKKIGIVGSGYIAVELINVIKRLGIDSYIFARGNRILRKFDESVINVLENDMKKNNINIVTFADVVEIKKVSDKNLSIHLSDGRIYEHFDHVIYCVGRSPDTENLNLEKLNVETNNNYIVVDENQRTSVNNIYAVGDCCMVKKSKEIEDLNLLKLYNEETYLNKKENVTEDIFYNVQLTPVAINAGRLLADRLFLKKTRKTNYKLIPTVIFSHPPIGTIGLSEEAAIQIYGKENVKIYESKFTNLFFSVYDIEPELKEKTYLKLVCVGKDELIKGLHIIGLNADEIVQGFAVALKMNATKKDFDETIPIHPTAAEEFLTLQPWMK

[3] = molecular target: T1, Glutathione reductase, mitochondrial (Homo sapiens); experiment: Catalysis constant against human glutathione reductase; method in brief: as §1
[4] = molecular target: Glutathione reductase (Plasmodium falciparum 3D7) (UniProt O15770); experiment: Catalysis constant against Plasmodium falciparum glutathione reductase; method in brief: as §1

SMILES | Cytotoxicity (MRC5) | further results
CC1=C(CCCCC(=O)NCCC#N)C(=O)c2ccccc2C1=O | inactive | 
CC1=C(CCCCc2nnnn2CCC#N)C(=O)c2ccccc2C1=O | inactive | 
CC1=C(CCCCCC(=O)O)C(=O)c2ccccc2C1=O | inactive | 
CC1=C(CCCc2nnnn2CCC#N)C(=O)c2ccccc2C1=O | inactive | 
CC1=C(CCCCC(=O)O)C(=O)c2ccccc2C1=O | inactive | 
CC1=CC(=O)c2ccccc2C1=O |  | K cat/Km [1]: 5330 M⁻¹ s⁻¹; K cat/Km [2]: 1990 M⁻¹ s⁻¹; K cat [3]: 0.16 s⁻¹; K cat [4]: 0.16 s⁻¹
CC1=C(CCCCCC(=O)NCCC#N)C(=O)c2ccccc2C1=O | inactive | 
CC1=C(CCCCCC(=O)OCCN(C)C)C(=O)c2ccccc2C1=O | inactive | 
CC1=C(CCCC(=O)NCCC#N)C(=O)c2ccccc2C1=O | inactive | 
CC1=C(CCCCCc2nnnn2CCC#N)C(=O)c2ccccc2C1=O | inactive | 
